Data set [1] concerns the target T1, Bile acid receptor (Homo sapiens) (UniProt Q96RI1).
T1 sequence (whole entry): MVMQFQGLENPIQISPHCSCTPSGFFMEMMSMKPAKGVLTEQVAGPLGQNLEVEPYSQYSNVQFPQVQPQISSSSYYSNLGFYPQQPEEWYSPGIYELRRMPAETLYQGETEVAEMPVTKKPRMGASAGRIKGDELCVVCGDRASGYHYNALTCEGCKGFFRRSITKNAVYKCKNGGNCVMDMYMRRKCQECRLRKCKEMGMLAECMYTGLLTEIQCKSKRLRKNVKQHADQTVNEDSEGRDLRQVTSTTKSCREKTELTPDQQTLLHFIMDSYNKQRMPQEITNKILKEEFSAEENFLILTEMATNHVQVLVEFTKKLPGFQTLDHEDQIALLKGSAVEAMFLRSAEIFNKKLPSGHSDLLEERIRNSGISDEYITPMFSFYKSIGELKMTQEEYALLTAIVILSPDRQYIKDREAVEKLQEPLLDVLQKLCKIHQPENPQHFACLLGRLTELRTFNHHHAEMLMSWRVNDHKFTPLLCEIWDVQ
As to the kind of experiment: Modulation of FXR in human HepG2 cells assessed as induction of PPARalpha mRNA expression at 10 nM by qRT-PCR analysis. Type of data set: cell-based. A digest of the protocol: (§1)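 HepG2 hepatocarcinoma cells were incubated with the compound at 10 nM. FXR target-gene mRNA was quantified by qRT-PCR (n = 3), with significance at p < 0.05, 0.01 and 0.001.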

The nature of data set [2]: Aqueous solubility of compound. Type of data set: physicochemical. As to conditions: buffer.
Data set [3] has as its target Nuclear receptor subfamily 1 group I member 3 (Homo sapiens, UniProt Q14994). The data set is described as follows: Antagonist activity at GAL4-tagged human CAR isoform 6 ligand binding domain (48 to 324 residues) expressed in HEK293T cells at 1 uM after 12 to 14 hrs by dual-glo luciferase reporter gene assay. Type of data set: cell-based. The settings on record: hek-293t. A digest of the protocol: (§2)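 Run as a selectivity screen against each listed receptor (14 nuclear receptors plus TGR5), in both agonist and antagonist modes. Test concentration was 1 µM, with n = 3.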
(In general: Reporter assays use an easily measured gene product as a stand-in for the process of interest.)

Data set [4] addresses Retinoic acid receptor gamma (Homo sapiens) (UniProt P13631). As to the kind of experiment: Transactivation of GAL4-tagged human RARgamma isoform 1 ligand binding domain (179 to 454 residues) expressed in HEK293T cells at 1 uM after 12 to 14 hrs by dual-glo luciferase reporter gene assay. The settings on record: HEK-293T. The format is cell-based. Put shortly:
as §2

Data set [5] deals with Retinoic acid receptor beta (Homo sapiens) (UniProt P10826). The data set is described as follows: Transactivation of GAL4-tagged human RARbeta1 ligand binding domain (177 to 455 residues) expressed in HEK293T cells at 1 uM after 12 to 14 hrs by dual-glo luciferase reporter gene assay. Type of data set: cell-based. The settings on record: HEK-293T. A digest of the protocol: as §2

Data set [6] has as its target T1, Bile acid receptor (Homo sapiens). The data set is described as follows: Modulation of FXR in human HepG2 cells assessed as suppression of CYP7A1 mRNA expression at 10 nM by qRT-PCR analysis. Type of data set: cell-based. A digest of the protocol:
as §1
For orientation: Real-time PCR tracks product formation cycle by cycle.

Data set [7] has as its target Nuclear receptor subfamily 1 group I member 2 (Homo sapiens, UniProt O75469). As to the kind of experiment: Antagonist activity at GAL4-tagged human PXR isoform 1 ligand binding domain (138 to 434 residues) expressed in HEK293T cells at 1 uM after 12 to 14 hrs by dual-glo luciferase reporter gene assay. The settings on record: hek-293t. Type of data set: cell-based. Put shortly: as §2

Data set [8] relates to HeLa. As to the kind of experiment: Selectivity ratio for human FXR expressed in human HeLa cells co-expressing BSEP over GAL4-tagged human PPARgamma ligand binding domain expressed in HEK293T cells. The format is cell-based.
Data set [9] deals with Peroxisome proliferator-activated receptor delta (Homo sapiens) (UniProt Q03181). The data set is described as follows: Transactivation of GAL4-tagged human PPARdelta ligand binding domain expressed in HEK293T cells at 1 uM after 12 to 14 hrs by dual-glo luciferase reporter gene assay. The format is cell-based. As to conditions: HEK-293T. A digest of the protocol: as §2

In data set [10] the test system is HeLa. The data set is described as follows: Selectivity ratio for human FXR expressed in human HeLa cells co-expressing BSEP over GAL4-tagged human LXRalpha ligand binding domain expressed in HEK293T cells. Type of data set: cell-based.
Data set [11] deals with T1, Bile acid receptor (Homo sapiens). The data set is described as follows: Transactivation of human FXR expressed in human HeLa cells co-expressing BSEP at 3 uM after 24 hrs by dual-glo luciferase reporter gene assay relative to GW4064. The format is cell-based. Put shortly:
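Full-length FXR reporter gene assay with constitutively expressed hFXR and hRXR, plus renilla luciferase for normalization and toxicity control. Maximum relative activation is expressed against the reference agonist at 3 µM, set as 100%.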

Data set [12] concerns the target Oxysterols receptor LXR-alpha (Homo sapiens) (UniProt Q13133). As to the kind of experiment: Antagonist activity at GAL4-tagged human LXRalpha ligand binding domain expressed in HEK293T cells at 1 uM after 12 to 14 hrs by dual-glo luciferase reporter gene assay. The format is cell-based. The settings on record: HEK-293T. Put shortly: as §2
The target of data set [13] is Retinoic acid receptor RXR-beta (Homo sapiens) (UniProt P28702). The data set is described as follows: Transactivation of GAL4-tagged human RXRbeta isoform 1 ligand binding domain (294 to 533 residues) expressed in HEK293T cells at 1 uM after 12 to 14 hrs by dual-glo luciferase reporter gene assay. Type of data set: cell-based. The settings on record: HEK-293T. Put shortly:
as §2

The target in data set [14] is Retinoic acid receptor RXR-gamma (Homo sapiens) (UniProt P48443). The data set is described as follows: Transactivation of GAL4-tagged human RXRgamma ligand binding domain (229 to 463 residues) expressed in HEK293T cells at 1 uM after 12 to 14 hrs by dual-glo luciferase reporter gene assay. Type of data set: cell-based. As to conditions: HEK-293T. A digest of the protocol:
as §2

Data set [15] has as its target Retinoic acid receptor RXR-alpha (Homo sapiens) (UniProt P19793). The data set is described as follows: Antagonist activity at GAL4-tagged human RXRalpha ligand binding domain (225 to 462 residues) expressed in HEK293T cells at 1 uM after 12 to 14 hrs by dual-glo luciferase reporter gene assay. As to conditions: HEK-293T. Type of data set: cell-based. Put shortly:
as §2

Data set [16] has as its target T1, Bile acid receptor (Homo sapiens). The data set is described as follows: Modulation of FXR in human HepG2 cells assessed as induction of OSTalpha mRNA expression at 10 nM by qRT-PCR analysis. Type of data set: cell-based. A digest of the protocol: as §1
Data set [17] deals with Peroxisome proliferator-activated receptor gamma (Homo sapiens) (UniProt P37231). The data set is described as follows: Antagonist activity at GAL4-tagged human PPARgamma ligand binding domain expressed in HEK293T cells at 1 uM after 12 to 14 hrs by dual-glo luciferase reporter gene assay. The settings on record: HEK-293T. Type of data set: cell-based. Put shortly:
as §2

The test system of data set [18] is HeLa. As to the kind of experiment: Selectivity ratio for human FXR expressed in human HeLa cells co-expressing BSEP over GAL4-tagged human RXRalpha ligand binding domain (225 to 462 residues) expressed in HEK293T cells. The format is cell-based.
For data set [19], the target named is Retinoic acid receptor beta (Homo sapiens) (UniProt P10826). As to the kind of experiment: Antagonist activity at GAL4-tagged human RARbeta1 ligand binding domain (177 to 455 residues) expressed in HEK293T cells at 1 uM after 12 to 14 hrs by dual-glo luciferase reporter gene assay. The format is cell-based. The settings on record: HEK-293T. A digest of the protocol: as §2

Data set [20] concerns the target Peroxisome proliferator-activated receptor gamma (Homo sapiens) (UniProt P37231). The data set is described as follows: Transactivation of GAL4-tagged human PPARgamma ligand binding domain expressed in HEK293T cells at 1 uM after 12 to 14 hrs by dual-glo luciferase reporter gene assay. The format is cell-based. As to conditions: HEK-293T. Put shortly: as §2
For data set [21], the system named is HeLa. The data set is described as follows: Selectivity ratio for human FXR expressed in human HeLa cells co-expressing BSEP over GAL4-tagged human VDR isoform 1 ligand binding domain (119 to 427 residues) expressed in HEK293T cells. Type of data set: cell-based.
Data set [22] has as its target Oxysterols receptor LXR-beta (Homo sapiens) (UniProt P55055). The data set is described as follows: Transactivation of GAL4-tagged human LXRbeta ligand binding domain expressed in HEK293T cells at 1 uM after 12 to 14 hrs by dual-glo luciferase reporter gene assay. The format is cell-based. The settings on record: HEK-293T. A digest of the protocol:
as §2

The target of data set [23] is T1, Bile acid receptor (Homo sapiens). The data set is described as follows: Modulation of FXR in human HepG2 cells assessed as suppression of SREBP1c mRNA expression at 10 nM by qRT-PCR analysis. Type of data set: cell-based. Put shortly:
as §1

≈ marks a conversion by molar mass, not a printed value. Calls of active or inactive are those of the source. The rule behind the calls is not given here.

A word on the solubility: it is the concentration that dissolves in the medium under given conditions. The low end stands for a poorly soluble substance, the high end for a readily soluble substance.

Retinoic acid receptor beta (Homo sapiens), sequence (P10826 whole entry, the tested form may be a part): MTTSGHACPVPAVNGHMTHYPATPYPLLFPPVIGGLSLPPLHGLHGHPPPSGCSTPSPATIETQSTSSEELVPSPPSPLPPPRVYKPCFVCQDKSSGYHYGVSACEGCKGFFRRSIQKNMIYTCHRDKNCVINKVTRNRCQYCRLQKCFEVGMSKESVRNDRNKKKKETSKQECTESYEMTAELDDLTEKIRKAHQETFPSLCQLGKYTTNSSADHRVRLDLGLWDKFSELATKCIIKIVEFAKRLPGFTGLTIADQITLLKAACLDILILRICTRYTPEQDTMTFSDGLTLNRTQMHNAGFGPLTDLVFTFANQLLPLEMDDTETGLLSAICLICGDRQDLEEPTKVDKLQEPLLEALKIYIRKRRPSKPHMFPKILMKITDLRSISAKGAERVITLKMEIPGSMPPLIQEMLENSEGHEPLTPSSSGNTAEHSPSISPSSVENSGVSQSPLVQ
Peroxisome proliferator-activated receptor gamma (Homo sapiens), sequence (P37231 whole entry, the tested form may be a part, canonical isoform): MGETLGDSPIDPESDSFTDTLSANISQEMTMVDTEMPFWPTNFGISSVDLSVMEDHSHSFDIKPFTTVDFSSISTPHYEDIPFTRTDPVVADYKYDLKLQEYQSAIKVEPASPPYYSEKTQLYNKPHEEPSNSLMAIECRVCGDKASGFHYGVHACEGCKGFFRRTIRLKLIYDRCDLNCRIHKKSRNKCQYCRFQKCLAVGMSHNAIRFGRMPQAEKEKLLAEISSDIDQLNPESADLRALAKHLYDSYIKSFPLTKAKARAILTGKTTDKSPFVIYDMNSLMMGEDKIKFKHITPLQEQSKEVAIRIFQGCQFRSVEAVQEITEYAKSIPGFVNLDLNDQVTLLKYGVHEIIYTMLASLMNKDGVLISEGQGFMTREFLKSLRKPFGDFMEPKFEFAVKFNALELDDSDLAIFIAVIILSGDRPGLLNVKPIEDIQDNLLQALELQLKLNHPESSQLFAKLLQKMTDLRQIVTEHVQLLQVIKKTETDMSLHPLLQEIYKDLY
Retinoic acid receptor RXR-gamma (Homo sapiens), sequence (P48443 whole entry, the tested form may be a part): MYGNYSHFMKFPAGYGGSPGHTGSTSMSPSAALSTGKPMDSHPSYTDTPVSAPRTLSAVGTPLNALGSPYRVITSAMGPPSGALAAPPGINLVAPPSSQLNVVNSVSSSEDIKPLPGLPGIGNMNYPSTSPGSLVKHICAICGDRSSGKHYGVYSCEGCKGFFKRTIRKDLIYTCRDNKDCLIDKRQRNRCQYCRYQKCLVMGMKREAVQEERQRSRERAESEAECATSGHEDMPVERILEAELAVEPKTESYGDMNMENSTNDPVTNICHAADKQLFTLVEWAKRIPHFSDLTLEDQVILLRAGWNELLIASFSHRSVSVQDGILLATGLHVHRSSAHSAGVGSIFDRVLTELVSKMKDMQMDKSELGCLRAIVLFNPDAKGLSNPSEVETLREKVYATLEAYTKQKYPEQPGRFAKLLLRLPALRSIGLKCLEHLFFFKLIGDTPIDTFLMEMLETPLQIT
Oxysterols receptor LXR-beta (Homo sapiens), sequence (P55055 whole entry, the tested form may be a part): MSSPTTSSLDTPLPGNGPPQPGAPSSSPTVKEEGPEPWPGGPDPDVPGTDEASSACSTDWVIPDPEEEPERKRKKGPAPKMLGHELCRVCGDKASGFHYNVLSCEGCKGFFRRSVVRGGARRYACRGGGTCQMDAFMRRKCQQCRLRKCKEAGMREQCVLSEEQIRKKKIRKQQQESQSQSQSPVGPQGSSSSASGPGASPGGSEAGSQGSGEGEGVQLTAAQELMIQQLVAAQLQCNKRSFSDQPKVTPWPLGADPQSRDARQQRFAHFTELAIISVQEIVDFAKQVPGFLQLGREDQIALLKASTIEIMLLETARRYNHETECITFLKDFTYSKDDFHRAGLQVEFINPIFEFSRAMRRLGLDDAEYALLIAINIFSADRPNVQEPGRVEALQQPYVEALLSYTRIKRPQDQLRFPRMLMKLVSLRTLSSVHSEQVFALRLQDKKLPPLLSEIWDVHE
Retinoic acid receptor RXR-alpha (Homo sapiens), sequence (P19793 whole entry, the tested form may be a part): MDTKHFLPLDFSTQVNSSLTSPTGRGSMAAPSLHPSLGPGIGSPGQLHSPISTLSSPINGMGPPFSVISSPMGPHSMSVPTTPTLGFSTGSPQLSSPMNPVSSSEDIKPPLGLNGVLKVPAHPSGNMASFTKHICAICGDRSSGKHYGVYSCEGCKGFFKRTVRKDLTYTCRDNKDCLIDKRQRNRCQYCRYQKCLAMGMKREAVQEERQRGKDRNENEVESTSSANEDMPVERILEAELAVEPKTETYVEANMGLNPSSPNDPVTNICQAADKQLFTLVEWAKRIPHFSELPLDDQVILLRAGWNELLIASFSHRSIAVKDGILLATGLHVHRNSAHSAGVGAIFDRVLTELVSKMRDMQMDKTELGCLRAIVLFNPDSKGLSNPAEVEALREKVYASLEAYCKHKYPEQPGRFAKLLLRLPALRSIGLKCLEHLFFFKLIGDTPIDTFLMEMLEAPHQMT
Retinoic acid receptor RXR-beta (Homo sapiens), sequence (P28702 whole entry, the tested form may be a part, canonical isoform): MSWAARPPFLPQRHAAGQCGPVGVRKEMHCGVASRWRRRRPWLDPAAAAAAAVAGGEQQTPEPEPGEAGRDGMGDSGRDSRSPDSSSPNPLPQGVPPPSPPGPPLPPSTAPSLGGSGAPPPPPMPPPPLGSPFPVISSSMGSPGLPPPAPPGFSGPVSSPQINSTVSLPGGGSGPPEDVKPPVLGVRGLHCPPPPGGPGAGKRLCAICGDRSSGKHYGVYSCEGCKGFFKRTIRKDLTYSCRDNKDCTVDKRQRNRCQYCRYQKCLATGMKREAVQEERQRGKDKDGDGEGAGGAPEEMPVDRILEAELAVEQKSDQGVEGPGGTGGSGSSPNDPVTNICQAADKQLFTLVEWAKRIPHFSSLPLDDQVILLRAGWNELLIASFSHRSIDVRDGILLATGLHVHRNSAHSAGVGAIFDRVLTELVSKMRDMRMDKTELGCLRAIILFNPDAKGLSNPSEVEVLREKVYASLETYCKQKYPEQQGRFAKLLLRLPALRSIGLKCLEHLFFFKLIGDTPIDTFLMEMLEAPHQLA
Oxysterols receptor LXR-alpha (Homo sapiens), sequence (Q13133 whole entry, the tested form may be a part, canonical isoform): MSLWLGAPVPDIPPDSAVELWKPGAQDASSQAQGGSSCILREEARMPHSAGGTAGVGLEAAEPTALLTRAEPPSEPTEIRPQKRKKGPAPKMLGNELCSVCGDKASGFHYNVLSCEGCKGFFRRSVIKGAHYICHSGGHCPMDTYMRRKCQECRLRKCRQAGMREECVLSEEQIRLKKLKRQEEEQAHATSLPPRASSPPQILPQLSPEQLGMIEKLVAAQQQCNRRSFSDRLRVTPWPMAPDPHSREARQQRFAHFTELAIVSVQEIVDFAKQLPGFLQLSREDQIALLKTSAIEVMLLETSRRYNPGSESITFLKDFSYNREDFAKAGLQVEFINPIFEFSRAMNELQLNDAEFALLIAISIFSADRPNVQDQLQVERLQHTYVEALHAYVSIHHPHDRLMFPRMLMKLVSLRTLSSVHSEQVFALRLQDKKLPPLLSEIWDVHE
Peroxisome proliferator-activated receptor delta (Homo sapiens), sequence (Q03181 whole entry, the tested form may be a part): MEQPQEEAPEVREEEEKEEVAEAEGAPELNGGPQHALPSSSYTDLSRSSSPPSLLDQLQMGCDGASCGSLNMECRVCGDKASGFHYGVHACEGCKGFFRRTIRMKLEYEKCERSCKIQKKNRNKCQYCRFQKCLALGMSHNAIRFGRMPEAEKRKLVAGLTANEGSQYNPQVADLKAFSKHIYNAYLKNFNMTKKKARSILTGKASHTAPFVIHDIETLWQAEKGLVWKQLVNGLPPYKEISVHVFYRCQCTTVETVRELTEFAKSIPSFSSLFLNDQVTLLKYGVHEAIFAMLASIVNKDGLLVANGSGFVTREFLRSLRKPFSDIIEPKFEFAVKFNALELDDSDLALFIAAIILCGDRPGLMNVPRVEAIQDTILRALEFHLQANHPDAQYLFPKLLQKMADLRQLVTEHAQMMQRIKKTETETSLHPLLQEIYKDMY
Retinoic acid receptor gamma (Homo sapiens), sequence (P13631 whole entry, the tested form may be a part, canonical isoform): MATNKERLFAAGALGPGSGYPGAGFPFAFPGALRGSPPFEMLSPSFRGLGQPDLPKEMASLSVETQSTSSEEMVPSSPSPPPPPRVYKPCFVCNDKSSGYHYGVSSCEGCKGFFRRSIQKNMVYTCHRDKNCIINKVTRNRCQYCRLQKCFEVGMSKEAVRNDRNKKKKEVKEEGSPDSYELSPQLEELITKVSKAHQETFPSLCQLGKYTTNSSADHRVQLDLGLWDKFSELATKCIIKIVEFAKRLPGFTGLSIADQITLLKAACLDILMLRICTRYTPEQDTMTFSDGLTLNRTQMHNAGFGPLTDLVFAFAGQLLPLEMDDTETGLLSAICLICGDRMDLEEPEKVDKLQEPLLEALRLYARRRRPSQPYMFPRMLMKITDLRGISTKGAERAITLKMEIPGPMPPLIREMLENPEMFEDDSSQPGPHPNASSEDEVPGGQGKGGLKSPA
Nuclear receptor subfamily 1 group I member 2, sequence (O75469 whole entry, the tested form may be a part, canonical isoform): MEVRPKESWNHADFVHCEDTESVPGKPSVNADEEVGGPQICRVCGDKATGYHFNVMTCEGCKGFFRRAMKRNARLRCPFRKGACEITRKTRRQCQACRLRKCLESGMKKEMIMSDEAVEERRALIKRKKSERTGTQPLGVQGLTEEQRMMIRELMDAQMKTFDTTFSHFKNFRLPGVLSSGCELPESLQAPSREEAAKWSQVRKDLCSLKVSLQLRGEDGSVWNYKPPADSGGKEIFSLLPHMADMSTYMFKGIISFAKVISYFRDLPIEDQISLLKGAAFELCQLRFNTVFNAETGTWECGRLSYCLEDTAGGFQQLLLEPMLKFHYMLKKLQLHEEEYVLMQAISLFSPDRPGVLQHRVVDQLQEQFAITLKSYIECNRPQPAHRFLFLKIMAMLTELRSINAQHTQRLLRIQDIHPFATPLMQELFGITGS

Consider `COc1ccc(CNc2c(-c3cc(Cl)ccn3)nc3ccc(Cl)cn23)cc1`, for which the result in data set [1], in data set [6], in [16] and in [23] was Active. In data set [2], this compound came in with a solubility of 0.0637 µg/mL (≈ 0.16 µM). Also, the “inhibition (INH)” value in data set [3] and in data set [7] was “Not Active” throughout. Besides, the outcome in data set [4], in [5], in [9], in data set [13], in data set [14] and in [20] was inactive. In addition, in [22], the result was inactive. Also, the Selectivity ratio in data set [8], in data set [10], in data set [18] and in data set [21] was 3000 in each case. Also, the max activation in data set [11] came out at 23%. For the same compound, the inhibition result in [12], in [15], in [17] and in [19] was “inactive” each time.

Values taken from ChEMBL document CHEMBL4038333, “Nonacidic Farnesoid X Receptor Modulators” (J Med Chem, 2017).
